Screens: PubChem, Broad Institute
CaV13 ICDI inh – Disruptors of the CACNA1D IQ motif to Ca2+-dependent inactivation inhibitor domain association, primary screening, Förster resonance energy transfer in intact living …; HEK cells, CFP/YFP FRET ICDI-IQ, plate reader, 10 min; percent FRET-ratio fall versus neutral wells; inhibition, % at 12.3 µM; AID 743397; 340,000 tested, 0.098% active;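 active = mean replicate inhibition of at least 30% and at least 1% of replicates passing that level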;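 note: 0% = median of the neutral control wells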
PfHsp90 set2 – inhibits growth of yeast expressing Plasmodium falciparum Hsp90 | S. cerevisiae expressing PfHsp90, BacTiter-Glo ATP, 48 h; yeast lacking PDR1 and PDR3 efflux regulators | inhibition, % at 9.4 µM | 310,000 tested, 0.32% active;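 active = every replicate shows inhibition above about 80%, whatever the replicate mean, limit read from the data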;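 note: 0% = DMSO neutral controls and 100% = 20 µM radicicol positive controls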
HSF1 activator – increases HSF-1 driven luciferase reporter signal. NIH3T3-HGL HSF-1 luciferase reporter, MG132, 8 h; 100% = twice DMSO control signal. activation, % at 9 µM. 300,000 tested, 1.7% active. AID 504408;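 active = mean replicate activation of at least 50% with a set share of replicates each reaching 50%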;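 note: 0% = median of the neutral control wells and 100% = twice that signal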
T cruzi inh – T. cruzi replication inhibition; T. cruzi beta-gal in NIH3T3, luminescence, 90 h; inhibition, % (test concentration not listed); 300,000 tested, 1.4% active; AID 1885;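 active = mean inhibition across valid replicates above about 55%, limit read from the data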;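 note: signal also drops with host cell toxicity which is not excluded here; 0% = plate median of DMSO wells and 100% = zero luminescence signal; higher percent means less beta-gal luminescence so fewer parasites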
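Assay system: NIH/3T3 host cells with β-galactosidase reporter T. cruzi; input: 5,000 host fibroblasts per well; compound: single 50 nL compound addition per well in DMSO; timing: ≥90 h infection period, 3 h prior cell attachment; measured by: GalScreen β-gal luminescence, detergent lysis, 60 min; evaluation: percent inhibition of parasite-derived β-gal signal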
Glyco luc inh – N-linked glycosylation inhibition | 360,000 tested, 0.23% active | reporter increase, % at 12.5 µM | D54 ERlucT glycosylation luciferase reporter, 24 h; percent of 100 nM tunicamycin response;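 active = mean luciferase reporter signal, scaled so untreated is 0 and the glycosylation-blocking control 100, at or above a set limit in every replicate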;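 note: luciferase carries N-glycosylation sites so blocking glycosylation raises the light; 0% = median of neutral control wells and 100% = median of 100 nM tunicamycin wells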
PvdQ acylase – P. aeruginosa PvdQ acylase inhibition. AID 488965. purified PvdQ acylase, fluorescence plate reader. inhibition, % at 10 µM. 340,000 tested, 0.063% active; in the data active = inhibition above about 30%, passing the limit was not always enough;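 note: 0% = vehicle neutral wells and 100% = reference inhibitor wells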
* hit, by the source's call; x = no result given. Rows were chosen to be rich in hits. Some 3% of all compounds tested hit in one or more screens of this group.

SMILES | CaV13 ICDI inh | PfHsp90 set2 | HSF1 activator | T cruzi inh | Glyco luc inh | PvdQ acylase
O=[N+]([O-])c1ccc(N2CCCCC2)nc1 | -5 | -89 | 18 | 3 | 0 | 39*
CC(C)(c1ccc(O)cc1)c1ccc(O)c(C(=O)O)c1 | -6 | x | x | x | 0 | x
COCCNC(=O)C1CCCN(Cc2cccc(C#N)c2)CC1 (stereo not given) | -11 | x | x | x | 2 | x
FC(F)(F)c1cccc(-c2cc(C3CCNCC3)[nH]n2)c1 | -4 | 10 | -10 | 56* | 1 | -10
CCOC(=O)C1=C(C)NC(=O)NC1c1ccc(N2CCC(c3ccccc3)=N2)cc1 (stereo not given) | -3 | 10 | 67* | 45 | -5 | -6
COc1cccc(CNC(=O)[C@H]2CCCN2C(=O)[C@H]2CCCN2)c1 | -5 | x | x | x | x | x
COc1cccc(-c2cc3nc(-c4ccccc4)cc(N4CCN(C(=O)c5ccoc5)CC4)n3n2)c1 | -5 | x | x | x | -11 | x
COc1ccc(C2CC(c3ccccc3)=NN2C(=O)COC(=O)c2cccc(S(=O)(=O)N3CCOCC3)c2)cc1 (stereo not given) | -16 | -4 | 5 | 72* | 0 | 2
C=CCCC1CN(Cc2ccc(OC)cc2)S(=O)(=O)c2c(cccc2N(C)S(=O)(=O)c2ccc(C)cc2)O1 (stereo not given) | -9 | x | x | x | x | x
CCOC(=O)C1(CCOc2ccccc2)CCN(Cc2cccn2-c2cccnc2)CC1 | -5 | 4 | 34 | 60* | -5 | -11
COc1cccc(NC(=O)Nc2cccc(C(=O)O)c2)c1 | 1 | -18 | -41 | -11 | 0 | -6
COC(=O)c1c(-c2ccc(OC)cc2)c2c(c3c4cc(OC)ccc4n(C(=O)c4ccccc4)c13)C(=O)N(C)C2 | -12 | x | x | x | x | x
Cc1ccc(Sc2ccc([N+](=O)[O-])cc2[N+](=O)[O-])nc1 | -6 | -18 | 12 | 25 | 3 | -6
C(=C\c1ccco1)/C1=NN(c2ccccc2)C(c2ccco2)C1 (stereo not given) | x | 60 | 78* | -9 | 1 | -39
Cn1nc([N+](=O)[O-])nc1Sc1nnc(-c2ccccc2)o1 | x | -6 | -13 | 69* | -2 | -12
C[C@@H]1CN([C@@H](C)CO)C(=O)CCCn2nncc2CO[C@H]1CN(C)C(=O)Nc1ccc(-c2cccs2)cc1 | -9 | x | x | x | -1 | x
Fc1ccc(OCc2nc(-c3cccs3)no2)cc1 | -4 | 36 | 65* | -13 | -2 | 2
COc1cc(/C=N/NC(=O)c2nc3ccccn3c2C)cc(OC)c1O | -3 | -5 | 4 | 81* | 5 | -11
CCOC(=O)c1c(C)[nH]c(C(=O)Nc2ccc(C)c(Cl)c2)c1C | x | x | 63* | 29 | x | x
Nc1c(N(CCC2=CCCCC2)C(=O)COc2ccc(F)cc2Cl)c(=O)[nH]c(=O)n1Cc1ccccc1 | -7 | x | x | x | 56* | -7
Oc1cccc2ccc(/C=C/c3ccccc3Cl)nc12 | -4 | 100* | -10 | 43 | -5 | -1
COc1cccc(C(=O)Oc2ccccc2/C=C\C(=O)c2cc3ccccc3o2)c1 | 15 | -1 | 131* | 16 | 5 | 8
COc1ccccc1NC(=O)c1cc(OC)c(OC)cc1[N+](=O)[O-] | -20 | 14 | 9 | -1 | 1 | -5
Cc1sc2nc(C3CC3)nc(SCC(=O)N3CCCc4ccccc43)c2c1C | -2 | x | -2 | 20 | x | x
C#CCN(Cc1ccco1)C(=O)c1nnc2c3ccccc3n(S(=O)(=O)c3ccc(C)cc3)c2n1 | -4 | x | x | x | x | x
SMILES | CaV13 ICDI inh | PfHsp90 set2 | HSF1 activator | T cruzi inh | Glyco luc inh | PvdQ acylase
CCOC(=O)c1cc(OCC)c2c(ccc3ccccc32)n1 | -16 | x | x | x | -1 | x
COc1cccc(NC(C(=O)Nc2cccc(C(C)=O)c2)c2ccccc2)c1 (stereo not given) | -2 | -15 | 7 | 5 | -3 | -1
O=C(NNC(=O)c1ccncc1)Nc1ccc(N=Nc2ccccc2)cc1 | -5 | 6 | x | x | -1 | -1
O=C(Nc1cc(C(F)(F)F)ccc1N1CCCCC1)C1=COCCO1 | -34 | x | x | x | -4 | x
CC1=C(C(=O)Nc2ccccc2F)C(c2ccsc2)C2=C(CC(c3ccccc3)CC2=O)N1 (stereo not given) | 0 | -11 | 5 | 56* | -3 | 3
CC(C)(C)c1ccc(/C=C/C(=O)Nc2ccncc2)cc1 | -4 | 0 | 56* | 36 | 2 | -10
Cc1cccc(/C=C/c2nc3ccccc3c(=O)[nH]2)c1 | 4 | -17 | 3 | -49 | -3 | -5
COc1ccc(OC)c(NC(=O)c2cccc(Cn3cc(Br)c([N+](=O)[O-])n3)c2)c1 | -17 | 7 | 13 | 64* | -2 | -1
CCOCc1c(C(=O)NC2=Nc3ccccc3NC(CC)=C2C(=O)OCC)oc2ccccc12 | -3 | -9 | -39 | 56* | -6 | -12
COc1cc(Nc2ccn3nc(-c4ccc(F)cc4)cc3n2)cc(OC)c1OC | -4 | x | x | x | 1 | x
COc1cc(/C=C/c2noc(-c3ccccc3O)n2)ccc1OC(C)=O | -6 | 26 | 54* | -23 | -1 | 10
CN(C)C(CNC(=O)CCC(=O)c1ccc(Br)cc1)c1ccccc1 (stereo not given) | -4 | -42 | 63* | 4 | 0 | -15
CCn1c(=O)cc(SCC(=O)N2CCN(C)CC2)c2ccccc21 | -6 | 3 | 63* | -2 | 13 | 5
C/C(=N\NC(=O)c1cc2ccccc2cc1O)c1ccccn1 | -3 | 92* | 14 | 12 | -21 | 8
O=C(NN=Cc1cc(Cl)ccc1[N+](=O)[O-])c1cccc2ccccc12 | -6 | -8 | -12 | x | 2 | -15
COC1CCN(C(=O)c2cc(COc3cc(C)ccc3C)on2)CC1 | -17 | x | x | x | 3 | x
COc1ccc(-c2noc(COc3ccc4c(c3)OCO4)n2)cc1 | x | 27 | -6 | 8 | 1 | -26
CN1CCN(C(=O)C[C@H]2CC[C@H]3[C@@H](COC[C@@H](O)CN3C(=O)C3CCCC3)O2)CC1 | -7 | x | x | x | x | x
Cc1ccc(-c2cc(C(F)F)nc(NCc3cccnc3)n2)cc1 | -4 | x | 26 | 60* | 6 | -10
Cc1ccc(-n2cnn(-c3ccc([N+](=O)[O-])cc3[N+](=O)[O-])c2=O)cc1 | -4 | 8 | 18 | 57* | 4 | 8
CN(C(=O)c1ccccc1)c1nc2ccccc2s1 | x | 20 | 65* | -15 | -12 | -7
O=C(CSc1cccc[n+]1[O-])Nc1ccccc1Oc1ccccc1 | 2 | -22 | 2 | 82* | 2 | -8
